Activity calls are given as the source filed them. The calls are words filed in the database; no cut-off is given here.
What was measured:
HepG2 [1] = assay: Cytotoxicity against human HepG2 cells after 48 hrs by sulforhodamine B assay; format: functional, cell-based; conditions: HepG2, 48 h
Procedure, shortened: (§1)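 Cells seeded at 5000/well, incubated overnight at 37 °C, then exposed 48 h to 0.1 µM-100 µM compound from DMSO stock (final DMSO ≤0.25%); 0.25% DMSO vehicle and 10 μM doxorubicin controls. Fixed, stained with sulforhodamine B, absorbance normalized to untreated cells; 4-parameter logistic fit gives IC50, mean ± SD of two independent assays.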

[2] = Cytotoxicity against […] cells after 48 hrs by sulforhodamine B assay; format: functional, cell-based; conditions: Hepa1-6, 48 h; procedure, shortened: as §1
Caco-2 = assay: Cytotoxicity against human Caco2 cells after 48 hrs by sulforhodamine B assay; format: functional, cell-based; conditions: Caco-2, 48 h; procedure, shortened: as §1
HT-29 = assay: Cytotoxicity against human HT-29 cells after 48 hrs by sulforhodamine B assay; format: functional, cell-based; conditions: HT-29, 48 h; procedure, shortened: as §1
HeLa = assay: Cytotoxicity against human HeLa cells after 48 hrs by sulforhodamine B assay; format: functional, cell-based; procedure, shortened: as §1
NIH3T3 = assay: Cytotoxicity against […] cells after 48 hrs by sulforhodamine B assay; format: functional, cell-based; conditions: Mus musculus, NIH3T3, 48 h; procedure, shortened: as §1
Hepa1-6 [3] = assay: Cytotoxicity against […] cells at 2.5 to 5 uM after 48 hrs by MTS assay; format: functional, cell-based
Procedure, shortened: (§2)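 Fresh CD-1 mouse hepatocytes (Williams' E medium) or Hepa1-6 (DMEM, 10% FBS), plated, incubated overnight at 37 °C; media refreshed, then 0.5, 2.5, 5 and 10 μM compound for 48 h. MTS reagent added for 4 h at 37 °C, 5% CO2; A490 normalized to untreated cells. Two independent experiments in duplicate, mean ± SD.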

Hepatocyte = assay: Cytotoxicity against CD1 mouse hepatocytes at 10 uM after 48 hrs by MTS assay; format: cell-based; procedure, shortened: as §2
HepG2 [4] = assay: Cytotoxicity against human HepG2 cells at 2 times IC50 after 24 hrs by sulforhodamine B assay; format: functional
Procedure, shortened: (§3)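 HepG2 seeded at 5000 cells/well and treated at twice each compound's calculated IC50 for 24, 48 or 72 h. Cells fixed and viability read by SRB absorbance, normalized to untreated. Three independent experiments run in duplicate; mean ± SD.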

HepG2 [5] = assay: Cytotoxicity against human HepG2 cells at 2 times IC50 after 48 hrs by sulforhodamine B assay; format: functional; procedure, shortened: as §3
HepG2 [6] = assay: Cytotoxicity against human HepG2 cells at 2 times IC50 after 72 hrs by sulforhodamine B assay; format: functional; procedure, shortened: as §3
HepG2 [7] = assay: Inhibition of anchorage-independent growth of human HepG2 cells at 25 uM after 7 days by soft agar colony formation assay; format: functional; conditions: HepG2, 168 h, read-out: GI
Procedure, shortened: (§4)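 HepG2 at 5000 cells/well in top soft agar, exposed to compound for 7 days with compound and fresh medium replaced once on day 4. Agar solubilized on day 7 and cells quantified by fluorescence (485–520 nm filters). Duplicate wells per dose, SD shown.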

HepG2 [8] = assay: Inhibition of anchorage-independent growth of human HepG2 cells at 12.5 uM after 7 days by soft agar colony formation assay; format: functional; conditions: HepG2, 168 h, read-out: GI; procedure, shortened: as §4
HepG2 [9] = assay: Induction of apoptosis in human HepG2 cells assessed as increase in caspase3/7 activity; format: functional, cell-based
HepG2 [10] = assay: Induction of apoptosis in human HepG2 cells assessed as increase in DNA fragmentation by TUNEL assay; format: functional, cell-based
[11] = Cytotoxicity against mouse Hepa1-6 cells after 48 hrs by sulforhodamine B assay; conditions: Hepa1-6, 48 h
Hepa1-6 [12] = assay: Cytotoxicity against mouse Hepa1-6 cells at 2.5 to 5 uM after 48 hrs by MTS assay
[13] = Cytotoxicity against mouse Hepa1-6 cells at 50 uM after 48 hrs by sulforhodamine B assay

Compound `c1ccc2c(c1)ccc1cc(-n3cccc3)ccc12` has an IC50 (HepG2 [1]) of 13.4 µM, an IC50 [2] of 3.9 µM and an IC50 (Caco-2) of over 50 µM. For the same compound, the IC50 (HT-29) was over 50 µM, the IC50 (HeLa) was over 50 µM and the IC50 (NIH3T3) was 2.1 µM. The Activity (Hepa1-6 [3]) was “Active”, the Activity (Hepatocyte) was “Non-toxic” and the Activity (HepG2 [4]) was 20%. For the same compound, the Activity (HepG2 [5]) was over 50%, the Activity (HepG2 [6]) was over 50% and the inhibition of growth at 25 µM (HepG2 [7]) was over 60%. For the same compound, the inhibition of growth at 12.5 µM (HepG2 [8]) was over 80%, the Activity (HepG2 [9]) was “inactive” and the Activity (HepG2 [10]) was “inactive”.

Work on `c1ccn(C23CC4CC(CC(C4)C2)C3)c1` yielded an IC50 (HepG2 [1]) of 38.6 µM, an IC50 (Caco-2) of over 50 µM and an IC50 (HT-29) of 11.9 µM. For the same compound, the IC50 (HeLa) was 12.9 µM, the IC50 (NIH3T3) was 24 µM and the IC50 [11] was 19.9 µM.

In the case of `c1cnc2c(c1)cc(-n1cccc1)c1cccnc12`, the IC50 (HepG2 [1]) is reported as 3 µM, the IC50 (HT-29) is reported as 4.2 µM and the IC50 (HeLa) is reported as 27.9 µM. For the same compound, the IC50 (NIH3T3) was 1.9 µM, the Activity (Hepatocyte) was “Non-toxic” and the Activity (HepG2 [4]) was 20%. It also gave an Activity (HepG2 [5]) of over 50%, an Activity (HepG2 [6]) of over 50% and an inhibition of growth at 25 µM (HepG2 [7]) of over 60%. For the same compound, the inhibition of growth at 12.5 µM (HepG2 [8]) was over 80%, the Activity (HepG2 [9]) was “inactive” and the Activity (HepG2 [10]) was “inactive”. For the same compound, the IC50 [11] was 3.4 µM and the Activity (Hepa1-6 [12]) was “Active”.

`c1ccc2c(c1)ccc1c3ccccc3c(-n3cccc3)cc21` showed an IC50 (HepG2 [1]) of over 50 µM, an IC50 (Caco-2) of over 50 µM and an IC50 (HT-29) of over 50 µM. It also gave an IC50 (HeLa) of over 50 µM, an IC50 (NIH3T3) of over 50 µM and an IC50 [11] of 0.7 µM. The Activity [13] was 50%.

With `c1cc2ccc3ccc(-n4cccc4)c4ccc(c1)c2c34` the IC50 (HepG2 [1]) was over 50 µM, the IC50 (Caco-2) was over 50 µM and the IC50 (HT-29) was 24.3 µM. It also gave an IC50 (HeLa) of 17.7 µM.
